{
  "source": "ChEMBL document CHEMBL4038313",
  "about": "“Expanding the Antiviral Spectrum of 3-Fluoro-2-(phosphonomethoxy)propyl Acyclic Nucleoside Phosphonates: Diamyl Aspartate Amidate Prodrugs” (J Med Chem, 2017)",
  "key": {"[1]": {"tested_on": "Human immunodeficiency virus 1", "experiment": "Antiviral activity against CXCR4-tropic HIV-1 NL4-3 infected in human TZM-bl cells assessed as inhibition of virus-induced cytopathic effect preincubated with cells for 30 mins followed by viral infection measured after 48 hrs in presence of p-24 HIV-1 Ag by luciferase reporter gene assay", "assay_type": "functional, cell-based", "details": "Human immunodeficiency virus 1, NL4-3, TZM-bl", "in_short": "(§1)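 TZM-bl cells, 1 × 10^4 per well in DMEM with 10% FBS and 10 mM […], incubated 30 min at 37 °C with compound. Then HIV-1 NL4.3 (X4) or BaL (R5) added at 100 pg p24 Ag per well. After 48 h, cells lysed with luciferase substrate. Tat-induced luminescence read after 10 min dark incubation as a measure of replication.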"}, "[2]": {"tested_on": "Human immunodeficiency virus 1", "experiment": "Antiviral activity against CCR5 tropic HIV1 BaL infected in human TZM-bl cells assessed as inhibition of virus-induced cytopathic effect preincubated with cells for 30 mins followed by viral infection measured after 48 hrs in presence of p-24 HIV-1 Ag by luciferase reporter gene assay", "assay_type": "functional, cell-based", "details": "Human immunodeficiency virus 1, BaL", "in_short": "as §1"}, "[3]": {"experiment": "Cytotoxicity against human TZM-bl cells assessed as cell viability by tetrazolium dye assay", "assay_type": "cell-based"}, "[4]": {"experiment": "Selectivity index, ratio of CC50 for human TZM-bl cells to EC50 for CXCR4-tropic HIV-1 NL4-3 infected in human TZM-bl cells", "assay_type": "toxicity, cell-based", "details": "read-out: Ratio CC50/EC50"}, "[5]": {"experiment": "Selectivity index, ratio of CC50 for human TZM-bl cells to EC50 for CCR5 tropic HIV1 BaL infected in human TZM-bl cells", "assay_type": "toxicity, cell-based", "details": "read-out: Ratio CC50/EC50"}, "Hepatitis B virus": {"tested_on": "Hepatitis B virus", "experiment": "Antiviral activity against HBV ayw1 infected in human HepG2(2.2.15) cells assessed as reduction in viral replication by measuring extracellular viral DNA copy number after 6 days by real-time qPCR method", "assay_type": "functional, cell-based", "details": "ayw1, HepG2 2.2.15, 144 h", "in_short": "(§2)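 HepG2.2.15 cells (two copies of HBV ayw1 genome), 1.5 × 10^4/well in DMEM with 2% FBS and 380 μg/mL G418. After 16–24 h, compound added in triplicate, medium with compound renewed at day 3. Supernatant collected at day 6, Pronase-treated, and extracellular HBV DNA measured by TaqMan qPCR (precore/core) against an HBV DNA standard curve. EC50/EC90 derived; CC50 by MTS uptake.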"}, "[6]": {"experiment": "Cytotoxicity against human HepG2.2.15 cells assessed as cell viability by tetrazolium dye uptake assay", "assay_type": "cell-based, HepG2 2.2.15", "in_short": "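HepG2.2.15 cells (two integrated copies of HBV ayw1 genome) were seeded at 1.5 × 10^4 cells/well in DMEM with 2% FBS, 380 μg/mL G418, glutamine, antibiotics and nonessential amino acids. After 16−24 h, medium with various compound concentrations was added in triplicate and renewed on day 3. After 6 days of treatment, viability was read by MTS uptake and CC50 was calculated.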"}, "[7]": {"experiment": "Selectivity index, ratio of CC50 for HepG2.2.15 cells to EC50 for HBV ayw1 infected in human HepG2(2.2.15) cells assessed as reduction in viral replication by measuring extracellular viral DNA copy", "in_short": "as §2"}, "Human betaherpesvirus 5 [8]": {"tested_on": "Human betaherpesvirus 5", "experiment": "Antiviral activity against Human cytomegalovirus AD169 infected in HEL cells assessed as inhibition of virus-induced cytopathic effect", "assay_type": "functional, cell-based", "details": "Human betaherpesvirus 5, AD169, HEL", "in_short": "(§3)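 HEL fibroblast monolayers inoculated with 100 CCID50 HCMV (AD-169, Davis) or 20 PFU VZV (TK+ Oka, TK− 07-1). Adsorbed 1–2 h, inoculum removed, then incubated with compound dilutions. HCMV cytopathicity or VZV plaques scored once untreated infected controls reached completion. EC50 is 50% reduction. SI is CC50/EC50, and the potency ratio is the ratio of EC50s.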"}, "Human betaherpesvirus 5 [9]": {"tested_on": "Human betaherpesvirus 5", "experiment": "Antiviral activity against HCMV Davis strain infected in HEL cells assessed as inhibition of virus-induced cytopathic effect", "assay_type": "functional, cell-based", "details": "Human betaherpesvirus 5, Davis", "in_short": "as §3"}, "Human alphaherpesvirus 3 [10]": {"tested_on": "Human alphaherpesvirus 3", "experiment": "Antiviral activity against thymidine kinase expressing Varicella-Zoster virus Oka strain assessed as inhibition of plaque formation", "assay_type": "functional", "details": "Human alphaherpesvirus 3, strain Oka vaccine", "in_short": "as §3"}, "Human alphaherpesvirus 3 [11]": {"tested_on": "Human alphaherpesvirus 3", "experiment": "Antiviral activity against thymidine kinase deficient Varicella-Zoster virus 07-1 infected in HEL cells assessed as inhibition of plaque formation", "assay_type": "functional, cell-based", "details": "Human alphaherpesvirus 3, 07-1, HEL", "in_short": "as §3"}, "[12]": {"experiment": "Cytotoxic activity against HEL cells assessed as alteration of cell morphology after 3 days by microscopic method", "assay_type": "cell-based", "details": "human", "in_short": "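HEL cells with compound; MCC is the lowest concentration giving microscopically detectable alteration of cell morphology.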"}, "[13]": {"experiment": "Stability of the compound in buffer of pH 1 at 2 mg after 6 hrs by 31P NMR spectroscopy", "assay_type": "physicochemical", "details": "pH 1, 6 h", "in_short": "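2.0 mg compound in 0.2 mL acetone-d6 plus 0.3 mL pH 1 buffer (equal parts 0.2 M HCl and 0.2 M KCl). In situ 31P NMR (202 MHz) at 37 °C, spectra every 30 min over 14 h.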"}, "[14]": {"experiment": "Stability of the compound in phosphate buffer of pH 8 at 1 mg after 2 hrs by 31P NMR spectroscopy", "assay_type": "physicochemical", "details": "pH 8, 2 h", "in_short": "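1 mg compound in 0.2 mL acetone-d6 plus 0.3 mL pH 8 buffer (0.1 M Na2HPO4 adjusted with 0.1 M HCl). In situ 31P NMR (202 MHz) at 37 °C, spectra every 30 min over 14 h.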"}},
  "data": [
    {"smiles": "CCCCCOC(=O)C[C@H](NP(=O)(CO[C@H](CF)Cn1cc(C)c(=O)[nH]c1=O)Oc1ccccc1)C(=O)OCCCCC", "note": "(stereo partly specified)", "values": [
      {"measurement": "EC50", "setting": "[1]", "result": "> 43.4", "unit": "µM"},
      {"measurement": "EC50", "setting": "[2]", "result": "> 43.4", "unit": "µM"},
      {"measurement": "CC50", "setting": "[3]", "result": 43.4, "unit": "µM"},
      {"measurement": "selectivity ratio", "setting": "[4]", "result": "< 1"},
      {"measurement": "selectivity ratio", "setting": "[5]", "result": "< 1"},
      {"measurement": "EC50", "setting": "Hepatitis B virus", "result": 42.4, "unit": "µM"},
      {"measurement": "EC90", "setting": "Hepatitis B virus", "result": "> 100", "unit": "µM"},
      {"measurement": "CC50", "setting": "[6]", "result": 33.5, "unit": "µM"},
      {"measurement": "Ratio CC50/EC50", "setting": "[7]", "result": "<1"},
      {"measurement": "EC50", "setting": "Human betaherpesvirus 5 [8]", "result": "> 31.9", "unit": "µM"},
      {"measurement": "EC50", "setting": "Human betaherpesvirus 5 [9]", "result": "> 31.9", "unit": "µM"},
      {"measurement": "EC50", "setting": "Human alphaherpesvirus 3 [10]", "result": 19.7, "unit": "µM"},
      {"measurement": "EC50", "setting": "Human alphaherpesvirus 3 [11]", "result": 23.1, "unit": "µM"},
      {"measurement": "MCC at 72 h", "setting": "[12]", "result": 159, "unit": "µM"},
      {"measurement": "Stability", "setting": "[13]", "result": "Unstable"},
      {"measurement": "Stability", "setting": "[14]", "result": "Unstable"}
    ]}
  ]
}
